TCR CD3 inh: inhibitors of human TCR-CD3 interaction | TAMRA-labeled TCR probe fluorescence, biochemical | AID 651800 | 0.37% of 360,000 active | inhibition, % at 9.4 µM; in the data active means inhibition above about 19%;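 further: recombinant mutant TCR 2C K166C tagged with TAMRA read by polarization; 0% = receptor in buffer alone and 100% = receptor with positive control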
PRMT1 FP inh: inhibitors of human PRMT1; recombinant PRMT1, activity-based probe fluorescence polarization; inhibition, % at 2.79 µM; 1.3% of 370,000 active;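 active means inhibition above about 21% made by adding two undisclosed values, limit read from the data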
mABHD4 FP: ABHD4 (mouse) inhibition, primary FP screen | Q8VD66 | purified mABHD4, FP-Rh probe fluorescence polarization | inhibition, % at 8.92 µM | 0.54% of 370,000 active | AID 720543;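 active means inhibition exceeding the mean over every tested compound plus 3 SD, cut at about 30% in these data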;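 further: 0% = plate median of compound wells and 100% = S159A mutant with DMSO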
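Assay system: mABHD4 protein; medium: HEPES pH 7.0, NaCl, Pluronic buffer; dosing: 8.92 µM, single dose; schedule: 45 min + 60 min at 25 °C; signal: FP readout, ex 525 nm / em 598 nm; read-out: normalized percent inhibition of probe labeling; repeats: single replicate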
SIAE primary: inhibitors of human sialic acid acetylesterase SIAE | SIAE FP-Rh probe binding, fluorescence polarization | Q9HAT2 | inhibition, % at 9.66 µM | AID 1053197 | 0.69% of 370,000 active;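 active means inhibition above a cutoff: mean of compounds within the control limits plus 3 SD of those, cut at about 17% in these data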;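 further: 0% = plate median of compound wells and 100% = probe without SIAE protein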
Target sequence (Q9HAT2 whole entry, looked up): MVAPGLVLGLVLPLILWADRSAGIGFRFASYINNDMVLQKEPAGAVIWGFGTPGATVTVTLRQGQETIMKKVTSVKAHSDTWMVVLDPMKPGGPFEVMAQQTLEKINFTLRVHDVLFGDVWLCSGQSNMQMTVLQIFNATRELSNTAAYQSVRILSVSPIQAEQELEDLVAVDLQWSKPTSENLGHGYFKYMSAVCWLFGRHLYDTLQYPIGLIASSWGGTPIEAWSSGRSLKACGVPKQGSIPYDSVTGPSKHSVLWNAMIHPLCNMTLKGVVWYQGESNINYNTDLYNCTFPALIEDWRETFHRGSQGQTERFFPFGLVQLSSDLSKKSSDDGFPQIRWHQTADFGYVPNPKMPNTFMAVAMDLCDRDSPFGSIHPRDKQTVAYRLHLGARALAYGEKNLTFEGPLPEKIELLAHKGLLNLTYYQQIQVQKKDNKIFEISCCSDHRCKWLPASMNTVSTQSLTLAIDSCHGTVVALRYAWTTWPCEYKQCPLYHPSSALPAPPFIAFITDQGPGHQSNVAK
HTRA1 inh: inhibitors of human serine peptidase HTRA1; recombinant HTRA1, FP-rhodamine activity-based probe, fluorescence polarization; inhibition, % at 5.96 µM; 0.5% of 340,000 active; in the data active means inhibition above about 36%;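 further: 0% = enzyme with DMSO and 100% = wells lacking enzyme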
PRMT1 confirm: PRMT1 (human) inhibition, FP confirmation | shares compounds with PRMT1 FP inh | recombinant His-PRMT1, activity-based probe fluorescence polarization | inhibition, % at 2.79 µM | 42% of 3,300 active;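 active means mean inhibition across replicates above the hit cutoff derived for the earlier primary screen, cut at about 22% in these data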
The depositor's hits bear a star; x = not tested or not shown. Rows were chosen to be rich in hits. Some 2.5% of all compounds tested hit in one or more screens of this group.

SMILES	TCR CD3 inh	PRMT1 FP inh	mABHD4 FP	SIAE primary	HTRA1 inh	PRMT1 confirm
O=C(NCc1ccc(F)c(F)c1)C1C2C=CC3(CN(Cc4ccccc4)C(=O)C13)O2 (stereo unspecified)	x	-1.9	4.5	0.2	x	x
CCCC1CCC2(CCCN2CCOC(=S)Nc2cccc(Cl)c2)CC1 (stereo unspecified)	x	31.8*	4.8	9.9	x	29.8*
COc1ccc(/C=N/N2C(C)CCCC2C)cc1O (stereo unspecified)	-2.0	-2.9	0.1	7.1	9.9	x
CCOC(=O)c1c(-c2ccco2)csc1NC(=O)COC(=O)c1cnc(C)cn1	5.1	36.1*	11.2	3.9	-8.4	4.0
COCCn1c(SCCN2CCOCC2)nc2c1c(=O)[nH]c(=O)n2C	5.0	37.8*	12.4	3.2	6.7	40.0*
CC(=O)c1cc(-c2ccc(S(C)(=O)=O)cc2)c(=O)n2c1CCC2	x	-1.3	-0.9	0.5	x	x
Cc1c(Cc2ccccc2)sc(NC(=O)Cc2ccccc2)c1C(N)=O	-2.5	28.7*	-12.2	-0.9	-23.8	3.1
CCc1ccc(C(=O)NNc2ccc(F)cc2F)cc1	-3.3	4.3	5.2	-2.1	-1.5	x
Cn1c(N)c(C(=O)c2cc(-c3ccccn3)nc3ccccc23)c(=O)[nH]c1=O	-1.7	-0.8	3.1	-1.3	0.7	x
Fc1ccc(NC(=S)NN=Cc2ccccc2Cl)cc1	-3.6	1.8	-2.2	4.7	-19.7	x
Cc1ccc(NC(=S)NCc2ccco2)c(C)c1	2.0	-1.9	-1.1	7.2	-0.4	x
O=C(CC(SCCO)c1ccc(F)cc1)c1ccco1 (stereo unspecified)	5.4	33.4*	-0.8	-1.0	6.7	30.4*
O=C(Oc1ccc(C(=S)N2CCOCC2)cc1)c1ccc(Br)cc1	3.3	0.0	-0.1	3.6	5.0	x
CC1CN(C(=S)Nc2ccc(Cl)cc2)CC(C)O1 (stereo unspecified)	-11.1	2.0	4.5	7.2	-1.4	x
COc1cc(NC(C)CCCNC(C)C)c2ncccc2c1OC (stereo unspecified)	2.3	1.6	16.3	8.6	6.4	x
Cn1cnc([N+](=O)[O-])c1S(=O)(=O)Oc1ccc(Cl)cc1	-6.1	30.5*	-2.7	-0.5	3.8	23.0*
S=c1[nH]nc(-c2ccco2)n1/N=C/c1ccc(Cl)cc1	-0.3	25.2*	5.3	9.8	4.8	19.5
Cc1cc(-c2ccco2)n(CC(=O)NCCCc2ccccc2)n1	-0.7	47.0*	-7.8	-2.5	-8.8	1.0
O=S(=O)(Nc1nc2ccccc2nc1Cl)c1cccc(C(F)(F)F)c1	1.5	-1.7	-10.6	0.5	-15.8	x
COc1ccc(-c2cc(CNS(=O)(=O)c3ccc(F)cc3)on2)cc1	7.7	-2.1	2.1	-3.8	-14.7	x
c1coc(-c2cc3nc(NCc4ccc5c(c4)OCO5)ccn3n2)c1	-9.1	31.6*	-0.2	2.7	x	9.6
CC(C)COc1ccc(C(=O)OCC(=O)N(C)CC(=O)Nc2ccc(F)cc2)cc1	8.5	-1.2	1.6	-0.9	-6.6	x
Cc1cc(O)c2c(c1)C(=O)c1cccc(O)c1C2=O	-0.6	9.9	12.6	1.9	x	x
Cc1c(C(=O)NCc2ccccc2C(F)(F)F)sc(=O)n1Cc1ccc2c(c1)OCO2	8.0	0.1	-3.1	-13.6	x	x
N#Cc1c2nc3ccccc3nc2n2cc(NC(=O)c3ccc(F)cc3)ccc12	-14.2	40.9*	12.6	-9.9	3.0	13.9
SMILES	TCR CD3 inh	PRMT1 FP inh	mABHD4 FP	SIAE primary	HTRA1 inh	PRMT1 confirm
Cc1ccc(C(CC(=O)c2ccco2)SCCO)cc1 (stereo unspecified)	-0.8	27.6*	-2.5	-2.1	-8.1	32.1*
N#Cc1ccsc1NC(=O)CSc1nncs1	0.7	25.9*	14.8	6.6	9.9	24.0*
COc1ccc(C2SCCN2C(=S)Nc2cccc(Cl)c2)cc1 (stereo unspecified)	-6.7	79.7*	-9.1	-19.4	-16.2	2.0
CC(=O)Nc1ccc(C(=O)/C=C/c2ccco2)cc1	-5.0	36.5*	-5.0	3.8	10.7	27.1*
CSc1sc(-c2ccnc(=S)[nH]2)c(-c2ccccc2)c1C#N	-6.7	1.9	-0.3	-3.3	x	x
CCOC(=O)C1=CCC(c2ccccc2)N(S(=O)(=O)c2ccccc2C)C1 (stereo unspecified)	-2.2	0.0	-4.7	-6.2	x	x
Cc1nc2c([nH]1)C1(CCN(Cc3ccccc3)CC1)C(C#N)=C(N)O2	13.9	42.1*	4.5	-2.5	-1.1	1.6
CC(=O)NC1=NC(=O)/C(=C/c2cc(C)n(-c3ccc(NC(C)=O)cc3)c2C)S1	0.5	32.1*	-1.0	-5.8	-1.2	-8.9
c1coc(-c2cc3nc(NC4CCCCC4)ccn3n2)c1	4.3	28.9*	3.0	-2.1	x	8.5
Nc1ccc(N=Nc2ccccc2)c2ccccc12	5.0	-4.9	5.9	7.9	7.0	x
Cc1ccc(/C=[N+](\[O-])c2ccccc2C)o1	-5.5	30.0*	0.4	1.8	3.0	-3.1
Cc1ccc(/C=C/C(=O)N2CCN(c3ncccn3)CC2)o1	6.0	50.5*	-2.8	-0.7	-0.4	36.2*
CC(C)CCNC(=O)c1sc2ccc(S(=O)(=O)N3CCCCC3)cc2c1N	2.9	11.9	-1.7	-6.6	-24.1	x
Nc1[nH]n2c(=O)c3c(nc2c1N=Nc1ccccc1)CCCC3	7.2	1.1	21.1	-1.8	12.7	x
Cc1cc(-c2nnc(SCC(=O)Nc3nc(-c4ccc(Cl)cc4)cs3)o2)no1	-8.5	41.9*	-4.4	-11.8	24.9	5.3
CC(C)N(CCc1ccncc1)C(=S)Nc1cccc(Cl)c1	0.3	0.6	-0.8	-0.6	4.8	x
CC(=O)NC1=NC(=O)/C(=C/c2cn(C(C)=O)nc2-c2ccccc2)S1	-1.8	30.5*	-20.8	-8.1	-4.4	26.8*
Cc1ccc(/C=C2\C(=O)Nc3ccccc32)o1	-6.0	60.0*	19.0	-0.8	3.3	8.9
Cc1cc(C)nc(SSc2nc(C)cc(C)n2)n1	-4.2	89.1*	14.5	0.2	5.1	82.4*
CC/C(=N\Nc1ccc([N+](=O)[O-])cc1[N+](=O)[O-])c1ccc(O)cc1	0.8	-1.9	18.7	0.8	18.8	x
O=S(=O)(c1cccc(-c2n[nH]c(=S)n2-c2ccc(OC(F)(F)F)cc2)c1)N1CCOCC1	1.2	27.1*	6.0	-0.3	10.8	15.5
O=C(Nc1ccccc1F)c1cc(-c2ccco2)nc2ccccc12	-7.2	13.3	-4.2	-10.9	-18.7	x
CCCCN1C(=O)C(CC(=O)NC(c2ccccc2)c2ccccc2)CC(C(=O)N(C(C)C)C(C)C)=C1C (stereo unspecified)	3.1	-0.9	6.8	7.9	0.3	x
O=C(NC1CCCCCC1)C1CCN(S(=O)(=O)c2c(Cl)cccc2Cl)CC1	0.9	1.1	1.5	12.7	0.1	x
CCOn1c(=O)c(-c2cccs2)[n+]([O-])c2ccccc21	7.4	-1.7	5.6	-2.7	27.1	x
Cc1ccc(N2CC(C(=O)Nc3cccnc3)CC2=O)cc1C (stereo unspecified)	-9.1	5.0	-0.8	1.9	4.0	x

High-throughput results (PubChem BioAssay)
